Published values pooled from the literature.
Each line is one published result; the experiments were not run side by side.

| SMILES | system | conditions | quantity | result |
| --- | --- | --- | --- | --- |
| N#C[C@@]12C[C@@H]1[C@@H](n1cnc3c(N[C@@H](C4CCC4)C4CC4)nc(I)nc31)[C@H](O)[C@@H]2O | male Wistar rat, plasma | oral, 3 mg/kg | AUC(0-t) | 66.4 ng·h/mL |
| CC1(CN)CCN(c2cnc3c(Sc4ccncc4Cl)n[nH]c3n2)CC1 | male Sprague-Dawley rat, plasma | intravenous, 2 mg/kg | AUC | 151 ng·h/mL |
| CC(=Nc1ccc(N=Cc2cnccn2)cc1)N(C)C | male Sprague-Dawley rat, plasma | intravenous, 20 mg/kg | AUC(0-t) | 254 ng·h/mL |
| O=C1CC[C@H](N2Cc3cc(N4CCN(CC5CCN(c6ccc([C@@H]7c8ccc(O)cc8CC[C@@H]7c7ccccc7)cc6)CC5)CC4)ccc3C2=O)C(=O)N1 | female Sprague-Dawley rat, plasma | oral, 20 mg/kg, fed | AUC(0-t) | 18400 ng·h/mL |
| COc1ccc2cc3n(c(=O)c2c1OC)CCc1cc2c(cc1-3)OCO2 | male Sprague-Dawley rat, blood | oral, 50 mg/kg | AUC(0-t) | 701 ng·h/mL |
| C[C@H]1[C@@H](O)O[C@@H]2O[C@@]3(C)CC[C@H]4[C@H](C)CC[C@@H]1[C@@]24OO3 | Sprague-Dawley rat, plasma | oral, 10 mg/kg | AUC(0-inf) | 205 ng·h/mL |
| O=C1c2ccncc2C(=O)c2c1[nH]c1ccccc21 | rat, plasma | intravenous, 1 mg/kg, single dose | AUC(0-inf) | 1430 nM·h |
| O=C(C=Cc1ccccc1)Nc1cc(-c2ccnc(N3CCC(O)CC3)c2)ccn1 | female Sprague-Dawley rat, plasma | intravenous, 5 mg/kg | AUC(0-inf) | 375 ng·h/mL |
